In ChEMBL document CHEMBL2417414, “Total synthesis and biological evaluation of clavaminol-G and its analogs” (Eur J Med Chem, 2013) one finds IC50 and MIC data, which are given here for eight molecules.

One assay deals with MDA-MB-231. Kind of assay: Cytotoxicity against human MDA-MB-231 cells by MTT assay. Type of assay: functional, cell-based. Summed up: (§1)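 MTT assay on ATCC lines: A549 (CCL-185, alveolar adenocarcinoma), HeLa (CCL-2, cervical), MDA-MB-231 (HTB-26) and MCF7 (HTB-22, breast adenocarcinoma). IC50 calculated from absorbance dose–response curves. Values are the average of two independent experiments.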
(In general: Tetrazolium assays rely on reduction of a dye to a coloured formazan, in cell work by metabolically active cells.)

A further assay deals with MCF7. Kind of assay: Cytotoxicity against human MCF7 cells by MTT assay. Type of assay: functional, cell-based. Summed up:
as §1

The test system of a further assay is A549. Kind of assay: Cytotoxicity against human A549 cells by MTT assay. It is filed as functional, cell-based. Put shortly:
as §1

In another assay the test system is HeLa. Kind of assay: Cytotoxicity against human HeLa cells by MTT assay. It is filed as functional, cell-based. Summed up: as §1
In the next assay the test system is Raoultella planticola. The experiment in a line: Antibacterial activity against Klebsiella planticola MTCC 530 after 24 hrs by well diffusion method. It is filed as functional. The following applies: MTCC 530, 24 h. Summed up: (§2)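 MTCC strains spread on Mueller-Hinton agar plates with 0.1 mL of suspension at 1.5 × 10^8 CFU/mL (0.5 McFarland). Neomycin served as the antibacterial control, fluconazole and miconazole as antifungal controls, and DMSO as the negative control. Plates incubated 24 h at 30 °C. MIC was taken as the lowest amount giving an inhibition zone. Duplicates, mean reported.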
(Agar diffusion results depend on both activity and mobility in agar.)

The next assay has as its system Pseudomonas aeruginosa. Kind of assay: Antibacterial activity against Pseudomonas aeruginosa MTCC 2453 after 24 hrs by well diffusion method. It is filed as functional. The following applies: MTCC 2453, 24 h. Put shortly:
as §2

For a further assay, the system named is Micrococcus luteus. Kind of assay: Antibacterial activity against Micrococcus luteus MTCC 2470 after 24 hrs by well diffusion method. The following applies: MTCC 2470, 24 h. It is filed as functional. Put shortly: as §2
Assay [1] relates to Staphylococcus aureus. The experiment in a line: Antibacterial activity against Staphylococcus aureus MTCC 96 after 24 hrs by well diffusion method. The following applies: MTCC 96, 24 h. Type of assay: functional. Put shortly: as §2
The next assay concerns Escherichia coli. Kind of assay: Antibacterial activity against Escherichia coli MTCC 739 after 24 hrs by well diffusion method. It is filed as functional. The following applies: MTCC 739, 24 h. Summed up: as §2
The next assay deals with [Candida] aaseri. The experiment in a line: Antifungal activity against Candida aaseri MTCC 1962 after 24 hrs by well diffusion method. Type of assay: functional. The following applies: Yamadazyma aaseri, MTCC 1962, 24 h. Summed up: as §2
Assay [2] deals with Candida albicans. Kind of assay: Antifungal activity against Candida albicans MTCC 3958 after 24 hrs by well diffusion method. Type of assay: functional. The following applies: MTCC 3958, 24 h. Put shortly:
(§3)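 Agar well diffusion on Mueller-Hinton agar seeded with 0.1 mL of suspension at 1.5 × 10^8 CFU/mL (0.5 McFarland). Fluconazole and miconazole served as positive controls, DMSO as negative control. Plates incubated 24 h at 30 °C. MIC taken as the lowest amount giving an inhibition zone; duplicates, mean reported.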

The subject of assay [3] is Candida albicans. The experiment in a line: Antifungal activity against Candida albicans MTCC 4748 after 24 hrs by well diffusion method. The following applies: MTCC 4748, 24 h. It is filed as functional. Put shortly:
as §3

The subject of assay [4] is Candida albicans. The experiment in a line: Antifungal activity against Candida albicans MTCC 3017 after 24 hrs by well diffusion method. Type of assay: functional. The following applies: MTCC 3017, 24 h. Summed up:
as §3

The subject of assay [5] is Candida albicans. Kind of assay: Antifungal activity against Candida albicans MTCC 7315 after 24 hrs by well diffusion method. Type of assay: functional. The following applies: MTCC 7315, 24 h. Summed up: as §3
Assay [6] deals with Candida albicans. The experiment in a line: Antifungal activity against Candida albicans MTCC 3018 after 24 hrs by well diffusion method. The following applies: MTCC 3018, 24 h. Type of assay: functional. Summed up:
as §3

Assay [7] concerns Candida albicans. The experiment in a line: Antifungal activity against Candida albicans MTCC 1637 after 24 hrs by well diffusion method. Type of assay: functional. The following applies: MTCC 1637, 24 h. Put shortly: as §3
Another assay has as its system Pichia sporocuriosa. The experiment in a line: Antifungal activity against Issatchenkia hanoiensis MTCC 4755 after 24 hrs by well diffusion method. Type of assay: functional. The following applies: MTCC 4755, 24 h. Put shortly:
as §2

A further assay relates to Candida parapsilosis. The experiment in a line: Antifungal activity against Candida parapsilosis MTCC 1744 after 24 hrs by well diffusion method. Type of assay: functional. The following applies: Lodderomyces parapsilosis, MTCC 1744, 24 h. Summed up: as §2
The test system of assay [8] is Candida albicans. Kind of assay: Antifungal activity against Candida albicans MTCC 854 after 24 hrs by well diffusion method. It is filed as functional. The following applies: MTCC 854, 24 h. Put shortly:
as §3

The test system of assay [9] is Staphylococcus aureus. Kind of assay: Antibacterial activity against Staphylococcus aureus MLS16 MTCC 2940 after 24 hrs by well diffusion method. It is filed as functional. The following applies: MLS16 MTCC 2940, 24 h. Summed up: as §2
The next assay has as its system Bacillus subtilis. Kind of assay: Antibacterial activity against Bacillus subtilis MTCC 121 after 24 hrs by well diffusion method. Type of assay: functional. The following applies: MTCC 121, 24 h. Summed up: as §2
Another assay concerns Pichia kudriavzevii. Kind of assay: Antifungal activity against Issatchenkia orientalis MTCC 3020 after 24 hrs by well diffusion method. Type of assay: functional. The following applies: MTCC 3020, 24 h. Put shortly:
as §2

The test system of assay [10] is Candida albicans. Kind of assay: Antifungal activity against Candida albicans MTCC 183 after 24 hrs by well diffusion method. The following applies: MTCC 183, 24 h. It is filed as functional. Put shortly:
as §3

Another assay deals with Nakaseomyces glabratus. Kind of assay: Antifungal activity against Candida glabrata MTCC 3019 after 24 hrs by well diffusion method. The following applies: MTCC 3019, 24 h. It is filed as functional. Put shortly:
as §2

The mark [11] stands for this setting: Homo sapiens, MDA-MB-231, read-out: IC50.
Setting [12] is: Homo sapiens, MCF7, read-out: IC50.
[13] abbreviates: Homo sapiens, A549, read-out: IC50.
Where [14] appears, read: Homo sapiens, HeLa, read-out: IC50.

In brackets after ≈: the same amount, converted by molar mass.

The term IC50 denotes the concentration that gives 50% inhibition. For the molecule `CCCCCCCCCC(O)CNC(C)=O` (stereo not drawn), the IC50 result with MDA-MB-231 (mda-mb-231), in the assay with MCF7 (mcf7), in the assay with A549 (a549) and in the assay on HeLa (hela) was “Not Active” in each case.

The term MIC denotes the least concentration at which growth counts as inhibited. On to `CCCCCCCCCC(O)CN` (stereo not drawn), for which the half-inhibitory concentration (IC50) with MDA-MB-231 (setting [11]) came to 4.02 µM; with MCF7 (setting [12]) it was 3.88 µM; in the assay on A549 (setting [13]), 6.78 µM; in the assay on HeLa (setting [14]) it was 4.36 µM. The MIC (against Raoultella planticola; against Pseudomonas aeruginosa; in the assay with Micrococcus luteus; in the assay on Staphylococcus aureus [1]; against Escherichia coli; in [Candida] aaseri) was 18.8 µg/mL (≈ 100 µM) throughout. For the same molecule, the MIC in the assay on Candida albicans [2], with Candida albicans [3], against Candida albicans [4], in the assay on Candida albicans [5], against Candida albicans [6] and in the assay with Candida albicans [7] was 18.8 µg/mL (≈ 100 µM) throughout. Moreover, the minimal inhibitory concentration (MIC) against Pichia sporocuriosa, against Candida parapsilosis, in the assay with Candida albicans [8], against Staphylococcus aureus [9], in the assay with Bacillus subtilis and against Pichia kudriavzevii was 18.8 µg/mL (≈ 100 µM) in each case. For the same molecule, the MIC in the assay with Candida albicans [10] and in the assay with Nakaseomyces glabratus was 18.8 µg/mL (≈ 100 µM) in each case.

For the molecule `COC(=O)CCCCCCCCC(O)CN` (stereo not drawn), the IC50 with MDA-MB-231 (setting [11]) is 29.8 µM; in the assay on MCF7 (setting [12]) it was 10.2 µM; in the assay on A549 (setting [13]), 7.89 µM; in the assay on HeLa (setting [14]), 3.59 µM.

Turning to `NCC(O)CCCCCCCCC(=O)O` (stereo not drawn), the half-inhibitory concentration (IC50) entry with MDA-MB-231 (mda-mb-231), in the assay with MCF7 (mcf7), in the assay on A549 (a549) and in the assay with HeLa (hela) was “Not Active” in each case.

As for `NCC(O)CCCCCCCCCO` (stereo not drawn), the IC50 result in the assay with MDA-MB-231 (mda-mb-231) is “Not Active”; in the assay on MCF7 (mcf7) it was “Not Active”; in the assay on A549 (setting [13]) it was 16.2 µM; with HeLa (setting [14]), 8.79 µM.

`COc1cccc2c1C(=O)c1c(O)c3c(c(O)c1C2=O)C[C@@](O)(C(=O)CO)C[C@@H]3O[C@H]1C[C@H](N)[C@H](O)[C@H](C)O1` [DOXORUBICIN]: the IC50 in the assay with MDA-MB-231 (setting [11]) worked out at 0.5 µM; in the assay with MCF7 (setting [12]), 1.05 µM.

On to `OC(Cn1cncn1)(Cn1cncn1)c1ccc(F)cc1F` [FLUCONAZOLE], for which the minimum inhibitory concentration (MIC) was 37.5 µg/mL (≈ 122 µM) in [Candida] aaseri; 75 µg/mL (≈ 245 µM) in the assay on Candida albicans [2]; 37.5 µg/mL (≈ 122 µM) in the assay with Candida albicans [3]; 75 µg/mL (≈ 245 µM) in the assay on Candida albicans [4]; 37.5 µg/mL (≈ 122 µM) in the assay on Candida albicans [5]; 37.5 µg/mL (≈ 122 µM) in the assay with Candida albicans [6]. Moreover, the MIC worked out at 75 µg/mL (≈ 245 µM) against Candida albicans [7]; 75 µg/mL (≈ 245 µM) against Pichia sporocuriosa; 18.8 µg/mL (≈ 61.2 µM) in the assay on Candida parapsilosis; 37.5 µg/mL (≈ 122 µM) with Candida albicans [8]; 150 µg/mL (≈ 490 µM) in the assay on Pichia kudriavzevii; 37.5 µg/mL (≈ 122 µM) in the assay on Candida albicans [10]. Also, inhibition of growth in the assay with Nakaseomyces glabratus (MIC) required 75 µg/mL (≈ 245 µM).

Consider `Clc1ccc(COC(Cn2ccnc2)c2ccc(Cl)cc2Cl)c(Cl)c1` (stereo not drawn) [MICONAZOLE], for which the MIC (in assay [Candida] aaseri; against Candida albicans [2]; against Candida albicans [3]; against Candida albicans [4]; in the assay with Candida albicans [5]; against Candida albicans [6]) was 9.37 µg/mL (≈ 22.5 µM) each time. Further, the MIC against Candida albicans [7], in the assay with Pichia sporocuriosa, in the assay on Candida parapsilosis, in the assay with Candida albicans [8], against Pichia kudriavzevii and with Candida albicans [10] was 9.37 µg/mL (≈ 22.5 µM) in each case. The molecule further yielded a minimum inhibitory concentration (MIC) in the assay with Nakaseomyces glabratus of 9.37 µg/mL (≈ 22.5 µM).
